# Published values collected from several papers.
SMILES,organism,assay,system,conditions,endpoint,result
CC(=O)ON=C1C=CC(=C(C#N)c2ccccc2)C=C1,Nakaseomyces glabratus,"microbial killing, broth dilution",ATCC15126,48 h,MFC,16 µg/mL
O=C(O)c1cn(C2CC2)c2cc(N3CCNCC3)c(F)cc2c1=O,Bacillus subtilis,"microbial growth, well diffusion",ATCC6051,100 µg/mL,inhibition zone,30 mm
C[C@@H]1[C@H](O)[C@@H](C)/C=C/C=C/C=C/C=C/C=C/C=C/C=C/[C@H](O[C@@H]2O[C@H](C)[C@@H](O)[C@H](N)[C@@H]2O)C[C@@H]2O[C@](O)(C[C@@H](O)C[C@@H](O)[C@H](O)CC[C@@H](O)C[C@@H](O)CC(=O)O[C@H]1C)C[C@H](O)[C@H]2C(=O)O,Cryptococcus neoformans,"microbial growth, broth dilution",,72 h,MIC,0.25 µg/mL
C=CC(=O)ON=C1C=CC(=C(C#N)c2ccccc2)C=C1,Nakaseomyces glabratus,"microbial killing, broth dilution",ATCC15126,48 h,MFC,16 µg/mL
Cc1ccc(NC(=O)c2ccc(COC(Cn3ccnc3)c3ccc(Cl)cc3Cl)cc2)cc1 (stereo not shown),Nakaseomyces glabratus,"microbial growth, broth dilution",,,MIC80,0.06 µg/mL
C#CCON=C1C=CC(=C(C#N)c2ccccc2)C=C1,Nakaseomyces glabratus,"microbial growth, broth dilution",ATCC15126,48 h,MIC,16 µg/mL
CC1(C)S[C@@H]2[C@H](NC(=O)[C@H](N)c3ccccc3)C(=O)N2[C@H]1C(=O)O,Bacillus subtilis,microbial growth,,,MIC,2 µg/mL
O=C(Nc1ccc(Br)cc1)c1ccc(COC(Cn2ccnc2)c2ccc(Cl)cc2Cl)cc1 (stereo not shown),Nakaseomyces glabratus,"microbial growth, broth dilution",,,MIC80,0.125 µg/mL
CNC(C)C1CCC(N)C(OC2C(N)CC(N)C(OC3OCC(C)(O)C(NC)C3O)C2O)O1 (stereo not shown),Bacillus subtilis,"microbial growth, broth dilution",,,MIC,1 µg/mL
C#CCOC(=O)ON=C1C=CC(=C(C#N)c2ccccc2)C=C1,Nakaseomyces glabratus,"microbial growth, broth dilution",ATCC15126,48 h,MIC,16 µg/mL
O=C(Nc1cccc(F)c1)c1ccc(COC(Cn2ccnc2)c2ccc(Cl)cc2Cl)cc1 (stereo not shown),Nakaseomyces glabratus,"microbial growth, broth dilution",,,MIC80,0.125 µg/mL
C[C@@H]1[C@H](O)[C@@H](C)/C=C/C=C/C=C/C=C/C=C/C=C/C=C/[C@H](O[C@@H]2O[C@H](C)[C@@H](O)[C@H](N)[C@@H]2O)C[C@@H]2O[C@](O)(C[C@@H](O)C[C@@H](O)[C@H](O)CC[C@@H](O)C[C@@H](O)CC(=O)O[C@H]1C)C[C@H](O)[C@H]2C(=O)O,Cryptococcus neoformans,"microbial growth, broth dilution",H99,48 h,MIC,0.5 µg/mL
C/C(=N/NC(=O)c1cn(-c2ccccc2)nc1-c1ccc(Br)cc1)c1c(O)cc(C)oc1=O,Bacillus subtilis,microbial growth,,,MIC,70 µg/mL
[H]/N=C(/N)N[C@H]1[C@H](O)[C@@H](O)[C@H](O[C@@H]2O[C@@H](C)[C@](O)(C=O)[C@H]2O[C@@H]2O[C@@H](CO)[C@H](O)[C@@H](O)[C@@H]2NC)[C@@H](N/C(N)=N\[H])[C@@H]1O,Bacillus subtilis,"microbial growth, well diffusion",MTCC121,"1000 µg/mL, 18 h",inhibition zone,24 mm
O=C(Nc1ccc(F)cc1F)c1ccc(COC(Cn2ccnc2)c2ccc(Cl)cc2Cl)cc1 (stereo not shown),Nakaseomyces glabratus,"microbial growth, broth dilution",,,MIC80,0.03 µg/mL
C/C(=N/NC(=O)c1cn(-c2ccccc2)nc1-c1ccc(C)cc1)c1c(O)cc(C)oc1=O,Bacillus subtilis,microbial growth,,,MIC,50 µg/mL
